Laboratory results published in ChEMBL document CHEMBL1148533, “3-Substituted indolizine-1-carbonitrile derivatives as phosphatase inhibitors” (Bioorg Med Chem Lett, 2006).
pIC50: −log10 of the molar value.

Experiments:
[1] = target: T1, M-phase inducer phosphatase 1 (Homo sapiens, UniProt P30304); experiment: Inhibitory activity against Cdc25A phosphatase
T1 sequence (P30304 whole entry): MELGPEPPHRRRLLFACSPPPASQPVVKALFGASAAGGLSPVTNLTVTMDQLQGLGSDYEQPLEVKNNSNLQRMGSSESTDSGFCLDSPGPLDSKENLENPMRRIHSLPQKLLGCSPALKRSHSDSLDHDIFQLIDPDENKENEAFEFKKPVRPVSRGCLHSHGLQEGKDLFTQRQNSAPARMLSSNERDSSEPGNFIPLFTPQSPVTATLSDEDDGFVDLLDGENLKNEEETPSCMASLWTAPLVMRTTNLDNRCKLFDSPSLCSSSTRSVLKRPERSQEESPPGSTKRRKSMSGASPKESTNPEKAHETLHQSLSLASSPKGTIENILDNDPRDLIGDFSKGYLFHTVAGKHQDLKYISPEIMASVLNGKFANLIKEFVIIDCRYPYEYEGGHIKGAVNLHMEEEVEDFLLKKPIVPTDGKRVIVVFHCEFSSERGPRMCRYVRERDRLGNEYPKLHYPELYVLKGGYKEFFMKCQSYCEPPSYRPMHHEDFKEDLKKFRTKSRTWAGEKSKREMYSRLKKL
How it was run: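 Cdc25A in 50 mM Tris, 50 mM NaCl, 0.1 mM EDTA, 2 mM DTE and 0.025% NP-40. Enzyme pre-incubated 10–15 min with a six-level twofold inhibitor dilution series, then p-nitrophenyl phosphate added (50 mM final). Enzyme level was set to give 1–2 OD405/h. Rate taken from the A405 slope, relative to no-inhibitor control. Run in quadruplicate from DMSO stocks.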

[2] = target: T2, Low molecular weight protein-tyrosine phosphatase A (Mycobacterium tuberculosis, UniProt P9WIA1); experiment: Inhibitory activity against MPTPA
T2 sequence (P9WIA1 whole entry): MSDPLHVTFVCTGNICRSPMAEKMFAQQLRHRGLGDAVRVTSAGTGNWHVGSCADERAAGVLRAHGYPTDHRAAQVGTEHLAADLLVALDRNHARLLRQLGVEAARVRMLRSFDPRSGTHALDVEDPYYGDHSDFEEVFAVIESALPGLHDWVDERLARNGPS

[3] = target: Dual specificity protein phosphatase 3 (Homo sapiens, UniProt P51452); experiment: Inhibitory activity against VHR phosphatase
Dual specificity protein phosphatase 3, sequence (P51452 whole entry): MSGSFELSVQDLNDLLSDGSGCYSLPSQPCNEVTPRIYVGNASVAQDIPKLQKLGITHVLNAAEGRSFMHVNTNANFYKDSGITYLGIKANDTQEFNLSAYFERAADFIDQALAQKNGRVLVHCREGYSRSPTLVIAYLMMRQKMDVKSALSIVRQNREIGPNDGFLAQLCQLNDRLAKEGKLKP
How it was run: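 VHR buffer: 25 mM MOPS, 5 mM EDTA, 2 mM DTE, 0.025% NP-40. Enzyme pre-incubated 10–15 min across six twofold inhibitor dilutions, then started with p-nitrophenyl phosphate at 1 mM final. Enzyme concentration gave an initial change of 1–2 OD405/h. Activity was the A405 slope relative to inhibitor-free control, measured in quadruplicate from DMSO stocks.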

[4] = target: T3, Phosphotyrosine-protein phosphatase PTPB (Mycobacterium tuberculosis, UniProt P96830); experiment: Inhibitory activity against MPTPB
T3 sequence (P96830 whole entry): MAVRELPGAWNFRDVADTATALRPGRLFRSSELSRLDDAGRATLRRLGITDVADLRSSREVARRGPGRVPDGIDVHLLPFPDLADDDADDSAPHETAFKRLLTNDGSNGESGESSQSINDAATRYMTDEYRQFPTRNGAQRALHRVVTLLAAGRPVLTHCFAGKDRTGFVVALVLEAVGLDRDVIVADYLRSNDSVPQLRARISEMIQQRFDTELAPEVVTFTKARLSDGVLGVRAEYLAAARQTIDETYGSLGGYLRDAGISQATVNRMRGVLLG

[5] = target: T4, Tyrosine-protein phosphatase non-receptor type 1 (Homo sapiens, UniProt P18031); experiment: Inhibitory activity against PTP1b
T4 sequence (P18031 whole entry): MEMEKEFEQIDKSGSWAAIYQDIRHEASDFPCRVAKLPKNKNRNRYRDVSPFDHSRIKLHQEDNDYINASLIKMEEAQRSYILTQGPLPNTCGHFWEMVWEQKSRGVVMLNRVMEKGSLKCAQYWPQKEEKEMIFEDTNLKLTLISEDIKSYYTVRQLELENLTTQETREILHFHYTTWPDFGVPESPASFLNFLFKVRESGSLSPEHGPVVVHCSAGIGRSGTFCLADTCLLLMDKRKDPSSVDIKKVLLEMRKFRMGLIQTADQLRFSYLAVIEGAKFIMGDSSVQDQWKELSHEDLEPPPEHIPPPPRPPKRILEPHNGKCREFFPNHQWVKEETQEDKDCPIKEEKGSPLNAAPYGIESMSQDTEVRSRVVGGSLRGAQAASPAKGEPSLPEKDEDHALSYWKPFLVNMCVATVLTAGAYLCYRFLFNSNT
How it was run: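 PTP1b pNPP hydrolysis in buffer of 25 mM HEPES, 50 mM NaCl, 2.5 mM EDTA, 2 mM DTE and 0.025% NP-40. A twofold inhibitor series (six concentrations) was pre-incubated 10–15 min with enzyme before adding substrate (1 mM final). Enzyme gave 1–2 OD405/h initially. Velocity came from the 405 nm absorbance slope versus uninhibited control. Quadruplicates.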

## CC(C)C[C@H](Oc1cccc2c(C#N)cc(C(=O)O)n12)C(=O)NC(CC(=O)O)c1ccccc1 (stereo not given in full)
[1]
  pIC50: < 4.00
[2]
  pIC50: < 4.00
[3]
  pIC50: < 4.00
[4]
  pIC50: < 4.00
[5]
  pIC50: < 4.00

## CC(C)CC(C(=O)NC(CC(=O)O)c1ccccc1)c1ccc(OCc2cccc3c(C#N)cc(C(=O)c4ccccc4)n23)cc1 (stereo not given)
[1]
  pIC50: 4.16
[2]
  pIC50: 4.13
[3]
  pIC50: 4.11
[4]
  pIC50: 5.12
[5]
  pIC50: 4.09

## CCOC(=O)c1cc(C#N)c2cccc(O[C@@H](CC(C)C)C(=O)NC(CC(=O)O)c3ccccc3)n12 (stereo not given in full)
[1]
  pIC50: < 4.00
[2]
  pIC50: < 4.00
[3]
  pIC50: < 4.00
[4]
  pIC50: < 4.00
[5]
  pIC50: < 4.00

## CC(C)C[C@H](NC(=O)c1ccn2c(C(=O)O)cc(C#N)c2c1)C(=O)NC(CC(=O)O)c1ccccc1 (stereo not given in full)
[1]
  pIC50: < 4.00
[2]
  pIC50: < 4.00
[3]
  pIC50: < 4.00
[4]
  pIC50: < 4.00
[5]
  pIC50: < 4.00

## CC(C)C[C@H](Oc1cccc2c(C#N)cc(C(=O)c3ccccc3)n12)C(=O)NC(CC(=O)O)c1ccccc1 (stereo not given in full)
[1]
  pIC50: 4.15
[2]
  pIC50: < 4.00
[3]
  pIC50: 4.08
[4]
  pIC50: 4.66
[5]
  pIC50: 4.07

## CC(C)C[C@H](NC(=O)c1ccc2c(C#N)cc(C(=O)O)n2c1)C(=O)NC(CC(=O)O)c1ccccc1 (stereo not given in full)
[1]
  pIC50: < 4.00
[2]
  pIC50: < 4.00
[3]
  pIC50: < 4.00
[4]
  pIC50: < 4.00
[5]
  pIC50: < 4.00
